Laboratory results: ChEMBL document CHEMBL5154825, “Discovery of V-0219: A Small-Molecule Positive Allosteric Modulator of the Glucagon-Like Peptide-1 Receptor toward Oral Treatment for "Diabesity"” (J Med Chem, 2022)
The source made the active and inactive calls. The calls are words filed in the database; no cut-off is given here.

Assays:
[1] = target: T1, Glucagon-like peptide 1 receptor (Rattus norvegicus) (UniProt P32301); test: Positive allosteric modulator activity at GLP-1R in rat INS1 beta-cells assessed potentiation of GLP-1(7-36)NH2 induced insulin secretion at 1 uM incubated for 30 mins in presence of 15 mM of glucose by ELISA; type: cell-based; conditions: filed as positive allosteric modulator
T1 sequence (whole entry): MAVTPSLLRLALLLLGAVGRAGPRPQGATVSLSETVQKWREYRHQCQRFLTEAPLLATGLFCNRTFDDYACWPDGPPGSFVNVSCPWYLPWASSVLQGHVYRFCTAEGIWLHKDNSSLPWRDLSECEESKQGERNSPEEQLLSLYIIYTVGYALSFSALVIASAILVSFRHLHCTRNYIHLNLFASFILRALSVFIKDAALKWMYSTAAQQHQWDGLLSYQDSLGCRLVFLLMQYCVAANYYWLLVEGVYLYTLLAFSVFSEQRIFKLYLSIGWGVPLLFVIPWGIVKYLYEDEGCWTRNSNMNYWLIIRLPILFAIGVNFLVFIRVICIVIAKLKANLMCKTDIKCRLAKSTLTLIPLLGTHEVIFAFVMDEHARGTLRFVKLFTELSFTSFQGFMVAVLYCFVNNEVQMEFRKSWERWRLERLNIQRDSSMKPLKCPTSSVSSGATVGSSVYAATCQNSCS
Summary of the method: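 Rat INS-1 cells held in glucose-free medium for 1.5 h (100,000 cells/well). […] Medium was centrifuged at 4 °C and secreted insulin measured by ELISA.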

[2] = target: T2, Glucagon-like peptide 1 receptor (Rattus norvegicus, UniProt P32301); test: Positive allosteric modulator activity at GLP-1R in rat INS1 beta-cells assessed potentiation of GLP-1(7-36)NH2 induced insulin secretion incubated for 30 mins in presence of high glucose condition by ELISA; type: cell-based
T2 sequence (P32301 whole entry): T1 sequence (whole entry)

[3] = Toxicity in Wistar rat assessed anxiety like behavior at 0.5 to 1 mg/kg, ip measured after 30 mins by elevated plus-maze analysis; type: organism-based; conditions: in vivo, 0.5 h, dose 0.5-1 mg/kg
Summary of the method: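 Male Wistar rats, naive to the maze, were handled for 7 days. Compound at 0.5 or 1 mg/kg ip in saline/DMSO (0.2%). 30 min after dosing, each rat was placed in the maze centre facing an open arm, and open-arm entries and % time in open arms were scored over 5 min. No retesting; 8 animals.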

[4] = Effective permeability of compound in PBS buffer at pH 7.4 at 50 to 100 uM after 5 hrs by PAMPA; type: ADME; conditions: pH 7.4, 5 h, dose 50-100 µM
[5] = Toxicity in Wistar rat assessed hypolocomotion at 0.5 to 1 mg/kg, ip measured after 30 mins by elevated plus-maze analysis; conditions: in vivo, 0.5 h

NC(=O)C1CCN(Cc2nc(-c3ccc(C(F)(F)F)cc3)no2)CC1
Activity [1]: Active

FC(F)(F)c1ccc(-c2noc(CN3CCCC(CN4CCOCC4)C3)n2)cc1 (stereo unspecified)
EC50 [2]: 8 pM | Activity [3]: Non-Toxic | Peff [4]: Active | Activity [5]: Non-Toxic

FC(F)(F)c1ccc(-c2noc(CN3CCCCC3CCc3ccccn3)n2)cc1 (stereo unspecified)
Activity [1]: Active
